Experimental data as given in ChEMBL document CHEMBL1142526, “Synthesis of new pyrazolo[5,1-c][1,2,4] benzotriazines, pyrazolo[5,1-c]pyrido[4,3-e][1,2,4] triazines and their open analogues as cytotoxic agents in normoxic and hypoxic conditions” (Bioorg Med Chem, 2008).
Calls of active or inactive are those of the source. No cut-off for these calls is given here.

Key:
HCT-8 [1] = assay: Cytotoxicity against human HCT8 cells at 100 uM after 72 hrs by SRB assay; format: functional; conditions: HCT-8, 72 h
Method in brief: (§1)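 Single-concentration growth inhibition of HCT-8 cells: seeded at 5000/well with 24 h adherence at 37 °C in 5% CO2, then 72 h continuous drug exposure, eight replicate wells. Maximum final DMSO was 0.1%, with DMSO and MMC controls. Protein was stained with 0.4% SRB in 1% acetic acid, solubilised in 10 mM Tris and absorbance read at 540 nm.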

HCT-8 [2] = assay: Cytotoxicity against human HCT8 cells at 10 uM after 72 hrs by SRB assay; format: functional; conditions: HCT-8, 72 h; method in brief: as §1
HCT-8 [3] = assay: Cytotoxicity against human HCT8 cells after 72 hrs by SRB assay; format: functional, cell-based; conditions: HCT-8, 72 h
Method in brief: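 SRB assay on HCT-8 cells seeded at 5000/well and allowed 24 h adherence at 37 °C in 5% CO2, then given 72 h continuous exposure across a 10–100 concentration range, eight wells per condition. Maximum final DMSO was 0.1%. Fixed cells were stained with 0.4% SRB in 1% acetic acid, solubilised in 10 mM Tris and read at 540 nm. IC50 is the concentration giving a 50% reduction in net protein increase versus control.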

HCT-8 [4] = assay: Induction of ROS production in human HCT8 cells under normoxic condition by flow cytometric method relative to untreated control; format: functional, cell-based
Method in brief: (§2)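 Dichlorofluorescein method. HCT-8 cells in D-MEM high glucose with 10% FCS, 1–2 × 10^6 per 25 cm² flask, adhered overnight, then given 10 µM under normoxia or hypoxia. DCFH-DA loaded 20 min at 37 °C. Cells harvested with Puck's EDTA, fluorescence read by flow cytometry with 535 nm filter. Expressed as % over DMSO-treated basal; mean ± SEM of at least three experiments.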

HCT-8 [5] = assay: Induction of ROS production in human HCT8 cells under hypoxic condition by flow cytometric method relative to untreated control; format: functional, cell-based; method in brief: as §2
HCT-8 [6] = assay: Cell cycle arrest in human HCT8 cells in normoxic condition assessed as accumulation at G0/G1 phase at 10 uM after 24 hrs by flow cytometry; format: functional
Method in brief: (§3)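 HCT-8 cells in D-MEM high glucose with 10% FCS were seeded at 1–2 × 10^6 per 25 cm² flask, left to adhere overnight, then exposed to drug for 24 h under normoxia or hypoxia. Drug was washed out and cells reoxygenated for 48 h. Floating and adherent cells were pooled, fixed in 70% ice-cold ethanol and stained with PI (50 µg/ml) plus RNase A (5 U/ml) for 30 min. Phases and the sub-G1 hypodiploid fraction (DNA fragmentation) were read by flow cytometry.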

HCT-8 [7] = assay: Cell cycle arrest in human HCT8 cells in normoxic condition assessed as accumulation at G0/G1 phase at 10 uM after 24 hrs of drug washout by flow cytometry; format: functional
HCT-8 [8] = assay: Cell cycle arrest in human HCT8 cells in normoxic condition assessed as accumulation at G0/G1 phase at 10 uM after 48 hrs of drug washout by flow cytometry; format: functional
Method in brief: (§4)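 HCT-8 cells in D-MEM high glucose with 10% FCS, plated at 1–2 × 10^6 per 25 cm² flask and left to adhere overnight. Exposed to 10 µM for 24 h, normoxia or hypoxia (0.1% O₂, 95% N₂/5% CO₂), then washed out and reoxygenated 48 h. Floating plus EDTA-harvested cells fixed in 70% ethanol, stained with PI (50 µg/ml) plus RNase A, phase fractions read by flow cytometry.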

HCT-8 [9] = assay: Cell cycle arrest in human HCT8 cells in normoxic condition assessed as accumulation at S phase at 10 uM after 24 hrs by flow cytometry; format: functional; method in brief: as §3
HCT-8 [10] = assay: Cell cycle arrest in human HCT8 cells in normoxic condition assessed as accumulation at S phase at 10 uM after 48 hrs of drug washout by flow cytometry; format: functional; method in brief: as §4
HCT-8 [11] = assay: Cell cycle arrest in human HCT8 cells in normoxic condition assessed as accumulation at G2/M phase at 10 uM after 24 hrs by flow cytometry; format: functional; method in brief: as §3
HCT-8 [12] = assay: Cell cycle arrest in human HCT8 cells in normoxic condition assessed as accumulation at G2/M phase at 10 uM after 24 hrs of drug washout by flow cytometry; format: functional; method in brief: as §3
HCT-8 [13] = assay: Cell cycle arrest in human HCT8 cells in normoxic condition assessed as accumulation at G2/M phase at 10 uM after 48 hrs of drug washout by flow cytometry; format: functional; method in brief: as §4
HCT-8 [14] = assay: Effect on cell cycle arrest in human HCT8 cells in normoxic condition assessed as DNA fragmentation at 10 uM after 24 hrs by flow cytometry; format: functional; method in brief: as §3
HCT-8 [15] = assay: Effect on cell cycle arrest in human HCT8 cells in normoxic condition assessed as DNA fragmentation at 10 uM after 48 hrs of drug washout by flow cytometry; format: functional; method in brief: as §3
HCT-8 [16] = assay: Cell cycle arrest in human HCT8 cells in hypoxic condition assessed as accumulation at G0/G1 phase at 10 uM after 24 hrs by flow cytometry; format: functional; method in brief: as §3
HCT-8 [17] = assay: Cell cycle arrest in human HCT8 cells in hypoxic condition assessed as accumulation at G0/G1 phase at 10 uM after 24 hrs of drug washout by flow cytometry; format: functional; method in brief: as §3
HCT-8 [18] = assay: Cell cycle arrest in human HCT8 cells in hypoxic condition assessed as accumulation at G0/G1 phase at 10 uM after 48 hrs of drug washout by flow cytometry; format: functional; method in brief: as §4
HCT-8 [19] = assay: Cell cycle arrest in human HCT8 cells in hypoxic condition assessed as accumulation at S phase at 10 uM after 24 hrs by flow cytometry; format: functional; method in brief: as §3
HCT-8 [20] = assay: Cell cycle arrest in human HCT8 cells in hypoxic condition assessed as accumulation at S phase at 10 uM after 48 hrs of drug washout by flow cytometry; format: functional; method in brief: as §4
HCT-8 [21] = assay: Cell cycle arrest in human HCT8 cells in hypoxic condition assessed as accumulation at G2/M phase at 10 uM after 24 hrs by flow cytometry; format: functional; method in brief: as §3
HCT-8 [22] = assay: Cell cycle arrest in human HCT8 cells in hypoxic condition assessed as accumulation at G2/M phase at 10 uM after 24 hrs of drug washout by flow cytometry; format: functional; method in brief: as §3
HCT-8 [23] = assay: Cell cycle arrest in human HCT8 cells in hypoxic condition assessed as accumulation at G2/M phase at 10 uM after 48 hrs of drug washout by flow cytometry; format: functional; method in brief: as §4
HCT-8 [24] = assay: Effect on cell cycle arrest in human HCT8 cells in hypoxic condition assessed as DNA fragmentation at 10 uM after 24 hrs by flow cytometry; format: functional; method in brief: as §3
HCT-8 [25] = assay: Effect on cell cycle arrest in human HCT8 cells in hypoxic condition assessed as DNA fragmentation at 10 uM after 48 hrs of drug washout by flow cytometry; format: functional; method in brief: as §3

CCOC(=O)c1cnn2c1n[n+]([O-])c1cnccc12
inhibition at 100 µM (HCT-8 [1]): 97.4%
inhibition at 10 µM (HCT-8 [2]): 12.7%
IC50 (HCT-8 [3]): 23.8 µM
IC90 (HCT-8 [3]): 49.1 µM

[O-][n+]1nc2ccnn2c2cc(-c3ccccc3)ccc21
inhibition at 100 µM (HCT-8 [1]): 35.5%
inhibition at 10 µM (HCT-8 [2]): 13.2%

CN1CCN(c2ccc3c(c2)n2ncc([N+](=O)[O-])c2n[n+]3[O-])CC1
inhibition at 100 µM (HCT-8 [1]): 93.2%
Activity (HCT-8 [4]): Active
Activity (HCT-8 [5]): Active
inhibition at 10 µM (HCT-8 [2]): 25.1%
IC50 (HCT-8 [3]): 62.5 µM
IC90 (HCT-8 [3]): > 100 µM
Activity (HCT-8 [6]): 40.3%
Activity (HCT-8 [7]): 48%
Activity (HCT-8 [8]): 39.8%
Activity (HCT-8 [9]): 36.9%
Activity (HCT-8 [10]): 35.3%
Activity (HCT-8 [11]): 22.8%
Activity (HCT-8 [12]): 13%
Activity (HCT-8 [13]): 24.9%
Activity (HCT-8 [14]): 39%
Activity (HCT-8 [15]): 27%
Activity (HCT-8 [16]): 34.6%
Activity (HCT-8 [17]): 36.8%
Activity (HCT-8 [18]): 47%
Activity (HCT-8 [19]): 40.7%
Activity (HCT-8 [20]): 40.4%
Activity (HCT-8 [21]): 24.7%
Activity (HCT-8 [22]): 20.2%
Activity (HCT-8 [23]): 12.6%
Activity (HCT-8 [24]): 46.3%
Activity (HCT-8 [25]): 60%

O=C(O)c1cnn2c1n[n+]([O-])c1cnccc12
inhibition at 100 µM (HCT-8 [1]): 11.4%
inhibition at 10 µM (HCT-8 [2]): 13.2%

CCOC(=O)c1cnn(-c2ccncc2[N+](=O)[O-])c1N
inhibition at 100 µM (HCT-8 [1]): 69.7%
inhibition at 10 µM (HCT-8 [2]): 24.4%
IC50 (HCT-8 [3]): 58.2 µM
IC90 (HCT-8 [3]): > 100 µM

CN1CCN(c2ccc3c(c2)n2ncc(-c4ccccc4)c2n[n+]3[O-])CC1
inhibition at 100 µM (HCT-8 [1]): 69.6%
inhibition at 10 µM (HCT-8 [2]): 53%
IC50 (HCT-8 [3]): 10 µM
IC90 (HCT-8 [3]): > 100 µM

CCOC(=O)c1cn[nH]c1/N=[N+](/[O-])c1cc([N+](=O)[O-])ccc1O
inhibition at 100 µM (HCT-8 [1]): 60.4%
inhibition at 10 µM (HCT-8 [2]): 11.7%
IC50 (HCT-8 [3]): 65.2 µM
IC90 (HCT-8 [3]): > 100 µM

CCOC(=O)c1cn[nH]c1/N=[N+](/[O-])c1cnccc1O
inhibition at 100 µM (HCT-8 [1]): 31.5%
inhibition at 10 µM (HCT-8 [2]): 3.87%

[O-][n+]1nc2ccnn2c2cc(-c3cccs3)ccc21
inhibition at 100 µM (HCT-8 [1]): 48.5%
inhibition at 10 µM (HCT-8 [2]): 10.9%

COc1ccc(-c2ccc3c(c2)n2nccc2n[n+]3[O-])cc1
inhibition at 100 µM (HCT-8 [1]): 21.6%
inhibition at 10 µM (HCT-8 [2]): 11%

NC(=O)c1cnn(-c2ccncc2[N+](=O)[O-])c1N
inhibition at 100 µM (HCT-8 [1]): 22.4%
inhibition at 10 µM (HCT-8 [2]): 9.72%

[O-][n+]1nc2ccnn2c2cc(O)ccc21
inhibition at 100 µM (HCT-8 [1]): 19.7%
inhibition at 10 µM (HCT-8 [2]): -4.21%

CN(C)CCOc1ccc2c(c1)n1nccc1n[n+]2[O-]
inhibition at 100 µM (HCT-8 [1]): 42.3%
inhibition at 10 µM (HCT-8 [2]): -2.36%

CN1CCN(c2ccc3c(c2)n2nccc2n[n+]3[O-])CC1
inhibition at 100 µM (HCT-8 [1]): 32.4%
inhibition at 10 µM (HCT-8 [2]): 3.19%

CN1CCN(c2ccc3nnc4c([N+](=O)[O-])cnn4c3c2[N+](=O)[O-])CC1
inhibition at 100 µM (HCT-8 [1]): 98.7%
Activity (HCT-8 [4]): Active
Activity (HCT-8 [5]): Active
inhibition at 10 µM (HCT-8 [2]): 73.8%
IC50 (HCT-8 [3]): 5.98 µM
IC90 (HCT-8 [3]): 18.5 µM
Activity (HCT-8 [6]): 40.5%
Activity (HCT-8 [7]): 48.6%
Activity (HCT-8 [8]): 35.1%
Activity (HCT-8 [9]): 37.3%
Activity (HCT-8 [10]): 35.1%
Activity (HCT-8 [11]): 22.2%
Activity (HCT-8 [12]): 13.4%
Activity (HCT-8 [13]): 35.1%
Activity (HCT-8 [14]): 42%
Activity (HCT-8 [15]): 59%
Activity (HCT-8 [16]): 43.8%
Activity (HCT-8 [17]): 51.2%
Activity (HCT-8 [18]): 31.1%
Activity (HCT-8 [19]): 40.5%
Activity (HCT-8 [20]): 45.9%
Activity (HCT-8 [21]): 15.6%
Activity (HCT-8 [22]): 10.6%
Activity (HCT-8 [23]): 23%
Activity (HCT-8 [24]): 42.8%
Activity (HCT-8 [25]): 21%

CCCCCOc1ccc2c(c1)n1nccc1n[n+]2[O-]
inhibition at 100 µM (HCT-8 [1]): 38%
inhibition at 10 µM (HCT-8 [2]): -6.17%

CO[C@@]12[C@H](COC(N)=O)C3=C(C(=O)C(C)=C(N)C3=O)N1C[C@@H]1N[C@@H]12 [MITOMYCIN]
IC50 (HCT-8 [3]): 0.083 µM
IC90 (HCT-8 [3]): 5.7 µM
Activity (HCT-8 [6]): 40.3%
Activity (HCT-8 [7]): 28.2%
Activity (HCT-8 [9]): 36.9%
Activity (HCT-8 [11]): 22.8%
Activity (HCT-8 [12]): 19.2%
Activity (HCT-8 [14]): 71.2%
Activity (HCT-8 [15]): 44%
Activity (HCT-8 [16]): 36.3%
Activity (HCT-8 [17]): 43.2%
Activity (HCT-8 [19]): 49.1%
Activity (HCT-8 [21]): 14.6%
Activity (HCT-8 [22]): 14.1%
Activity (HCT-8 [24]): 42.8%
Activity (HCT-8 [25]): 99%

[O-][n+]1nc2ccnn2c2cc(N3CCOCC3)ccc21
inhibition at 100 µM (HCT-8 [1]): 25.8%
inhibition at 10 µM (HCT-8 [2]): 3.27%
